Test results published in ChEMBL document CHEMBL4627259, “Discovery of LY3325656: A GPR142 agonist suitable for clinical testing in human” (Bioorg Med Chem Lett, 2020).

Legend:
[1] = target: T1, Probable G-protein coupled receptor 142 (Homo sapiens, UniProt Q7Z601); test: Agonist activity at human GPR142 receptor expressed in HEK293 cells assessed as accumulation of inositol phosphate incubated for 1 hr followed by IP1-d2 addition by HTRF assay; format: functional, cell-based
T1 sequence (Q7Z601 whole entry): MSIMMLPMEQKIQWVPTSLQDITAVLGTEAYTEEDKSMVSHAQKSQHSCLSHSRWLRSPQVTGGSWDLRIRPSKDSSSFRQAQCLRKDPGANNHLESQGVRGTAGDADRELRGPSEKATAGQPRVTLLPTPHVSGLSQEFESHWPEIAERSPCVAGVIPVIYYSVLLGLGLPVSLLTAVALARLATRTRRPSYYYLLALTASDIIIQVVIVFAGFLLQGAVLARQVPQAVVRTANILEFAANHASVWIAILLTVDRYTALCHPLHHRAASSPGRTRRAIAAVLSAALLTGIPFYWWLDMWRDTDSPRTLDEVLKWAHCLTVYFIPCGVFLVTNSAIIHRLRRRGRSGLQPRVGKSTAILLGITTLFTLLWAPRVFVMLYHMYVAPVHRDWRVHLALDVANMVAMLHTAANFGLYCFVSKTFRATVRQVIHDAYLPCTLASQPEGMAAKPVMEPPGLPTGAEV
Outline: (§1)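 HEK293 cells stably expressing human GPR142 (DMEM, 10% FBS, 800 ug/mL G418, 37 °C, 5% CO2), seeded 5000 cells/well and left 18 h to attach. Compounds added at 30 uM to 1 nM, 1 h incubation in HBSS (+Ca, +Mg), 0.1% BSA, 50 mM LiCl, 20 mM HEPES pH 7.2. IP-1 HTRF read-out: IP1-d2 then cryptate, 1 h at 25 °C, 665/620 nm ratio converted via IP-1 standard curve; EC50 by 4-parameter logistic fit.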

[2] = target: T2, Probable G-protein coupled receptor 142 (Homo sapiens) (UniProt Q7Z601); test: Agonist activity at human GPR142 receptor expressed in HEK293 cells assessed as accumulation of inositol phosphate at 30 uM to 1 nM incubated for 1 hr followed by IP1-d2 addition by HTRF assay relative to control; format: functional, cell-based; outline: as §1
T2 sequence (whole entry): T1 sequence (Q7Z601 whole entry)

[3] = Drug metabolism in dog microsomes assessed as drug turnover at 20 uM measured after 30 mins by LCMS analysis; format: ADME, Canis lupus familiaris, Microsome; conditions: read-out: Drug metabolism
Outline: (§2)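 High-throughput microsomal stability: compound at 20 uM incubated with mouse, rat, dog or human liver microsomes at 37 °C; percent parent remaining measured after 30 min and reported as % turnover.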

[4] = Drug metabolism in human microsomes assessed as drug turnover at 20 uM measured after 30 mins by LCMS analysis; format: ADME, Microsome; conditions: read-out: Drug metabolism; outline: as §2
[5] = Drug metabolism in rat microsomes assessed as drug turnover at 20 uM measured after 30 mins by LCMS analysis; format: ADME, Microsome; conditions: read-out: Drug metabolism; outline: as §2
[6] = Drug metabolism in mouse microsomes assessed as drug turnover at 20 uM measured after 30 mins by LCMS analysis; format: ADME, Microsome; conditions: read-out: Drug metabolism; outline: as §2
[7] = Oral bioavailability in rat at 10 mg/kg; format: ADME, organism-based; conditions: in vivo
CYP2C9 = CYP2C9 (Homo sapiens, UniProt P11712); test: Inhibition of CYP2C9 (unknown origin) at 10 uM relative to control; format: ADME
[8] = Clearance in rat at 1 mg/kg, iv or 10 mg/kg, po; format: ADME, organism-based; conditions: in vivo
[9] = Oral bioavailability in dog at 5 mg/kg; format: ADME, organism-based, Canis lupus familiaris; conditions: in vivo
[10] = Volume of distribution at steady state in dog at 1 mg/kg, iv or 5 mg/kg, po; format: ADME, organism-based, Canis lupus familiaris; conditions: in vivo, read-out: Vdss
CYP3A4 = CYP3A4 (Homo sapiens, UniProt P08684); test: Inhibition of CYP3A4 (unknown origin) at 10 uM relative to control; format: ADME
[11] = Volume of distribution at steady state in rat at 1 mg/kg, iv or 10 mg/kg, po; format: ADME, organism-based; conditions: in vivo, read-out: Vdss
CYP2D6 = CYP2D6 (Homo sapiens, UniProt P10635); test: Inhibition of CYP2D6 (unknown origin) at 10 uM relative to control; format: ADME
[12] = Clearance in dog at 1 mg/kg, iv or 5 mg/kg, po; format: ADME, organism-based, Canis lupus familiaris; conditions: in vivo

CYP2D6, sequence (P10635 whole entry): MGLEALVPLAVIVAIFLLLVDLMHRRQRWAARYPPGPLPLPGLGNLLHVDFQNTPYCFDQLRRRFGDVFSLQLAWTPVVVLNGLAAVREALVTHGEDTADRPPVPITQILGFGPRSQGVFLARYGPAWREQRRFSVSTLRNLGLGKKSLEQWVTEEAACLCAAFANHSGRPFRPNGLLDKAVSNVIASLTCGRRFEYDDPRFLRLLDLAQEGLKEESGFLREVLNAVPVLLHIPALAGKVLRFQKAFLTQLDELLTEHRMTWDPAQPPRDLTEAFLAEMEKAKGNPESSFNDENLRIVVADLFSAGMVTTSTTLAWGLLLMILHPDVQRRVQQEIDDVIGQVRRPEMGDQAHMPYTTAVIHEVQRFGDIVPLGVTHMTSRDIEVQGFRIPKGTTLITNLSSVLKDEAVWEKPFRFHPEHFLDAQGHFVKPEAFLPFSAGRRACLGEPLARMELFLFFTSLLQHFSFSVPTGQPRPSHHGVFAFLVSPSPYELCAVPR
CYP2C9, sequence (P11712 whole entry): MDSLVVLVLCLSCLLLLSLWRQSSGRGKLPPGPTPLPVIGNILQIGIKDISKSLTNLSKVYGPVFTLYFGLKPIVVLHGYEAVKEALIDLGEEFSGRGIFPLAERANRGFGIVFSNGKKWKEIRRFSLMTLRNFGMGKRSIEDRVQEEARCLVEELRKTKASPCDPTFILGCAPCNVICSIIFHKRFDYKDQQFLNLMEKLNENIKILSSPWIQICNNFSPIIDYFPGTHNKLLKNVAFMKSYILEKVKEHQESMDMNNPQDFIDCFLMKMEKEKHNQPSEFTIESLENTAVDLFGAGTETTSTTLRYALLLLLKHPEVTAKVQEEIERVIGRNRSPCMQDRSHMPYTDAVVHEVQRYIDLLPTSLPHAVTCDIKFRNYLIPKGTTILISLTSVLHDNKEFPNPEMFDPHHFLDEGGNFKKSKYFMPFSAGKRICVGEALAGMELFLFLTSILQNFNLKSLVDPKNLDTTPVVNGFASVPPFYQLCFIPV
CYP3A4, sequence (P08684 whole entry): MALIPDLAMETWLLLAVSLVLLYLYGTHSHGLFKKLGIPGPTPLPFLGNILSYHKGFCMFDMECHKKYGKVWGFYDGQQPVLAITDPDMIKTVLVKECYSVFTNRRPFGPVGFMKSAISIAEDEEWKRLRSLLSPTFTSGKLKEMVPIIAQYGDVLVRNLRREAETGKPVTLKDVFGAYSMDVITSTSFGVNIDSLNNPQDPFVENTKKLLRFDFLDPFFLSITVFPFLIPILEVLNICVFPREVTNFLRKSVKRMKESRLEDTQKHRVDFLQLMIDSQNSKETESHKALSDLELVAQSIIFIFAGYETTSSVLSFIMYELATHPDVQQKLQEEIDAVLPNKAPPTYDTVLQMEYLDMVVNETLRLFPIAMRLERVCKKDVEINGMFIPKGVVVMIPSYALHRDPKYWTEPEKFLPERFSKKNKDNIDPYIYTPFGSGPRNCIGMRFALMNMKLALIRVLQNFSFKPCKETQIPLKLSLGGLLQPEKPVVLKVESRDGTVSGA

Compound	EC50 [1] [nM]	Emax [2] [%]	metabolised at 0.5 h, 20 µM [3] [%]	metabolised at 0.5 h, 20 µM [4] [%]	metabolised at 0.5 h, 20 µM [5] [%]	metabolised at 0.5 h, 20 µM [6] [%]	bioavailability [7] [%]	inhibition at 10 µM (CYP2C9) [%]	clearance [8] [mL/min/kg]	bioavailability [9] [%]	Vd [10] [L/kg]	inhibition at 10 µM (CYP3A4) [%]	Vd [11] [L/kg]	inhibition at 10 µM (CYP2D6) [%]	clearance [12] [mL/min/kg]
Cc1ncn(CC(F)F)c1NC(=O)[C@H]1CCC[C@@H](N(C)C(=O)c2cccc(C(F)(F)F)c2)C1	63	105	38	58	59	64									
Cc1ncn(CC2CN(C)C2)c1NC(=O)[C@H]1CCC[C@@H](N(C)C(=O)c2cccc(C(F)(F)F)c2)C1	147	103	24	20	29	38									
Cc1ncn(C)c1-c1nnc([C@@H]2C[C@H](N(C)C(=O)c3cccc(OC(F)(F)F)c3)CCO2)[nH]1			16	10	14	39									
CN(C(=O)c1cccc(Cl)c1)[C@@H]1CCO[C@H](c2nnc(-c3cnc4ccccn34)[nH]2)C1	35	102	46	29	23	66									
CN(C(=O)c1cccc(C(F)(F)F)c1)[C@@H]1CCC[C@H](c2nnc(-c3cnc4n3CCOC4)[nH]2)C1	32	102	52	84	80	70									
CN(C(=O)c1cccc(C(F)(F)F)c1)[C@@H]1CCO[C@H](c2nnc(-c3cnc4n3CCOC4)[nH]2)C1	102	108	17	12	28	27									
CN(C(=O)c1cccc(C(F)(F)F)c1)[C@@H]1CCO[C@H](c2nnc(-c3cnc4n3CCC4)[nH]2)C1	53	107	7	18	16	39									
Cc1ncn(CC#N)c1NC(=O)[C@H]1CCC[C@@H](N(C)C(=O)c2cccc(C(F)(F)F)c2)C1	93	96	6	26	21	56									
Cc1ncn(CC(F)(F)F)c1NC(=O)[C@H]1CCC[C@@H](N(C)C(=O)c2cccc(OC(F)(F)F)c2)C1	110	114	51	76	56	86									
Cc1ncn(CC(F)F)c1-c1nnc([C@H]2CCC[C@@H](N(C)C(=O)c3cccc(C(F)(F)F)c3)C2)[nH]1	41	109	83	90	67	82									
Cc1ncn(C(C)C)c1NC(=O)[C@H]1CCC[C@@H](N(C)C(=O)c2cccc(C(F)(F)F)c2)C1	31	115	33	48	52	76									
Cc1ncn(CC(F)F)c1NC(=O)[C@H]1CCC[C@@H](N(C)C(=O)c2cccc(Cl)c2)C1	104	99	19	51	79	54									
Cc1ncn(C)c1-c1nnc([C@@H]2C[C@H](N(C)C(=O)c3cccc(Cl)c3)CCO2)[nH]1			16	7	15	17									
Cc1ncn(C2CCC2)c1-c1nnc([C@@H]2C[C@H](N(C)C(=O)c3cccc(C(F)(F)F)c3)CCO2)[nH]1	16	121	48	82	13	46									
Cc1ncc(-c2nnc([C@H]3CCC[C@@H](N(C)C(=O)c4cccc(C(F)(F)F)c4)C3)[nH]2)n1C	46	98	22	69	41	53									
Cc1ncn(C)c1NC(=O)[C@H]1CCC[C@@H](N(C)C(=O)c2cccc(OC(F)(F)F)c2)C1	71	104	40	42	37	90									
Cc1ncn(CCN2CCOCC2)c1NC(=O)[C@H]1CCC[C@@H](N(C)C(=O)c2cccc(C(F)(F)F)c2)C1	51	97	19	38	63	67									
Cc1nc[nH]c1-c1nnc([C@H]2CCC[C@@H](N(C)C(=O)c3cccc(C(F)(F)F)c3)C2)[nH]1	76	101	9	13	36	36									
Cc1ncn(CC(F)(F)F)c1NC(=O)[C@H]1CCC[C@@H](N(C)C(=O)c2cccc(C(F)(F)F)c2)C1	81	114	38	62	59	67									
Cc1ncn(CC2CC2)c1-c1nnc([C@@H]2C[C@H](N(C)C(=O)c3cccc(C(F)(F)F)c3)CCO2)[nH]1	14	123	63	69	64	83									
Cc1ncn(CC2CC2)c1NC(=O)[C@H]1CCC[C@@H](N(C)C(=O)c2cccc(C(F)(F)F)c2)C1	52	118	66	72	88	97									
Cc1ncn(C)c1-c1nnc([C@H]2CCC[C@@H](N(C)C(=O)c3cccc(C(F)(F)F)c3)C2)[nH]1	11	117	46	67	43	64									
Cc1ncn(C)c1-c1nnc([C@H]2CCC[C@@H](N(C)C(=O)c3cccc(Cl)c3)C2)[nH]1	14	111	33	26	55	39	29	0	40.1	86	0.9	3.3	1	0	8.8
